Screens deposited in PubChem BioAssay by several laboratories.
HEK293 NFkB inh – lowers PMA/ionomycin-induced NF-kB signal in HEK293 cells | AID 465 | inhibition, % at 3 µM | HEK-293 NF-kB luciferase reporter, luminescence | actives 0.21% (n = 62,000);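 active = inhibition above the mean of all tested compounds plus 3 SD, cut at about 40% in these data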;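 note: 0% = stimulated DMSO wells and 100% = 10 µM reference inhibitor 5653914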
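Material: HEK-293 cells with stable firefly luciferase reporter driven by four HIV NF-kB elements / Also added: PMA plus ionomycin mix as NF-kB-activating stimulus / Compound dosing: 3 µM once, 0.30% DMSO / Times: 1 h pretreatment, 16 h stimulation, 37 °C / Signal: luminescence / Evaluation: per-plate % inhibition versus controls / Benchmarks: DMSO and 10 µM reference inhibitor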
D1 mod – allosteric modulators of human D1 dopamine receptor | P21728 | HEK293 D1, CRE-luciferase, dopamine EC30 potentiation; actives deviate in either direction | B-score at 10 µM | actives 5.9% (n = 58,000) | AID 641;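 active = luminescence count or its row- and column-corrected plate score outside the 99.7% band of the plate's sample wells, on either side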
Target sequence (P21728 whole entry, looked up): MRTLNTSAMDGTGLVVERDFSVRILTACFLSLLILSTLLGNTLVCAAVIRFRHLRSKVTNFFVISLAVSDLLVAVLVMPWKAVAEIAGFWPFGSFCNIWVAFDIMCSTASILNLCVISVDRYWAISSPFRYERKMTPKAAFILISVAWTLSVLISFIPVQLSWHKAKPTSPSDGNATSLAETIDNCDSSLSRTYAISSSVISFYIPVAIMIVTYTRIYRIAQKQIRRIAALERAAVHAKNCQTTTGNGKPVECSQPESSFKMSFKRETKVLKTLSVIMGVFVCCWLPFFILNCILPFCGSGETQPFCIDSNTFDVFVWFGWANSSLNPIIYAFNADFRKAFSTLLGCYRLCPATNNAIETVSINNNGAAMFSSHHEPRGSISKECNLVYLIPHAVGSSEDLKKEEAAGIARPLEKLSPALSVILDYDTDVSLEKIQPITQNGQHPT
Jurkat tox 60K – cytotoxicity toward Jurkat cells; Jurkat E6.1 viability, ATP luminescence, 48 h; inhibition, % at 4 µM; actives 1.2% (n = 56,000); AID 463;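 active = inhibition above the mean inhibition of all tested compounds plus 3 SD, cut at about 28% in these data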
M1 antag – antagonists of rat M1 muscarinic receptor; actives 3.4% (n = 64,000); AID 628; CHO-M1 cells, Fluo-4 calcium, ACh EC80 antagonist mode; stronger effect = lower value; B-score at 10 µM;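 active = calcium fluorescence response, raw or row-and-column corrected B-score, differing from the plate sample mean either way at a set confidence level, mostly lower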
M1 ag – M1 muscarinic receptor agonism. CHO-M1 cells, Fluo-4 calcium fluorescence, agonist mode; stronger effect = higher value. B-score at 10 µM. actives 3% (n = 64,000). AID 626;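 active = fluorescence rise, raw or as B-score row- and column-corrected plate score, outside the 99.7% band of its plate's samples, either direction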
DAT uptake mod – modulates human dopamine transporter uptake under cocaine; actives 1.3% (n = 110,000); LLC-PK1 hDAT cells, [14C]-dopamine uptake with cocaine IC80; actives deviate in either direction; B-score at 10 µM;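 active = Z score or B-score, a plate-position-corrected score, falls beyond the plate's 99.7% confidence bounds, in either direction; inactive = both scores lie inside the 99.7% bounds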;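 note: scored against the spread of the other compound wells on the same plate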
* marks the source's active call; other numbers are inactive results; / = not tested or not shown. Most compounds without a hit are left out; they make up all but 7.6% or so of the library.

SMILES	HEK293 NFkB inh	D1 mod	Jurkat tox 60K	M1 antag	M1 ag	DAT uptake mod
CCC(Nc1nc(-c2ccccc2)nc2ccccc12)C(=O)O (stereo not drawn)	/	/	/	/	/	0.317
O=C(Nc1ccc2c(c1)nc1n2CCSC1)c1ccccc1	-6.2	-3.7*	8.5	0.497	-0.582	-0.0092
Cc1nnc(NC(=O)C(C)Sc2nncn2C)s1 (stereo not drawn)	7.6	-0.0288	0.6	0.74	-0.302	0.447
COc1ccc(N/C=C(\C#N)c2ccc(OCCCF)cc2)cc1	/	/	/	/	/	-0.00429
CCOc1ccc(NC(=O)c2cnsn2)cc1	-17.7	-4.92*	8.7	-0.0661	-0.121	-0.157
CCN(CC)CCOC(=O)C1(c2ccccc2)CCCC1	/	/	/	/	/	-0.0683
O=C(c1ccccc1)N1CCCC(c2nc3c(nnn3Cc3ccccc3)c(=O)[nH]2)C1 (stereo not drawn)	11.7	0.743	-0.4	0.179	-0.0996	2.16
Cc1ccc2nc3c(cc(C#N)c(=N)n3CC3CCCO3)c(=O)n2c1 (stereo not drawn)	18.0	1.62	8.4	-1.38	9.01*	/
Cc1ccc(Cl)cc1NC1=C/C(=N\S(=O)(=O)c2cccs2)c2ccccc2C1=O	/	/	/	/	/	-3.53*
CCn1c(=N)c(C(=O)OC)cc2c(=O)n3ccccc3nc21	13.1	0.013	-1.6	0.21	4.81*	/
Cc1snc(SCC(=O)N/N=C(\N)COc2ccc(F)cc2)c1C#N	/	/	/	/	/	-0.0237
CCOc1cc(N2CCOCC2)c(OCC)cc1NC(=O)CC12CC3CC(CC(C3)C1)C2	/	/	/	/	/	2.68*
Cc1ccc(-c2ccc(=O)n(CC(=O)NCCN(C)C)n2)cc1	6.1	-1.53	2.1	-0.246	0.568	-0.281
CCN1C(=O)/C(=C/N2CC(C)CC(C)C2)SC1=S (stereo not drawn)	16.1	1.22	-3.5	-0.956	-1.11	-0.342
CCCOc1cccc(C(=O)Nc2cccc(NC(=O)c3ccco3)c2)c1	-3.1	-0.206	-1.1	-0.259	5.98*	0.808
Cc1noc(C)c1COc1cccc(C(=O)OCC(=O)N2CC(=O)Nc3ccccc32)c1	-3.7	-0.481	84.4*	-0.196	0.971	-0.058
CCCC(=O)N1CCN(c2nc(CC(C)C)c3c(c2C#N)CCC3)CC1	/	4.11	/	-0.219	1.99	2.61*
CCOC(=O)COc1ccc(C)cc1-c1ccno1	/	/	/	/	/	-0.0241
O=C(Nc1ccc(Cl)cc1)Nc1cccnc1	/	/	/	/	/	-2.33*
CCOc1ccc(Nc2nc(Cc3nnc(SCC(=O)N(CC)CC)n3C)cs2)cc1	/	/	/	/	/	0.489
CCSc1nnc(NC(=O)NC(CC)(C(F)(F)F)C(F)(F)F)s1	/	-0.259	/	-1.39*	5*	1.65
CCSc1nnc(-c2sc3nnc(-c4ccccc4)c(-c4ccccc4)c3c2N)o1	/	/	/	/	/	1.58*
O=C(Nc1ccc(Cl)cn1)c1ccccc1F	/	/	/	/	/	0.0906
CC(C)NC(=O)c1onc(CSc2ccncc2)c1C(=O)NC(C)C	/	/	/	/	/	1.07
CCOC(=O)N1CC=C2C(C#N)=C(N)C(C#N)(C#N)[C@H](c3ccc(OCC)c(OCC)c3)[C@H]2C1	9.3	0.792	5.1	0.492	0.266	-0.233
SMILES	HEK293 NFkB inh	D1 mod	Jurkat tox 60K	M1 antag	M1 ag	DAT uptake mod
COc1nc(Nc2nc3ccccc3c(=O)[nH]2)nc2ccc(C)cc12	29.8	-2.68*	-6.5	-2.09*	1.53	/
CCn1c2ccccc2c2nnc(SCC(=O)NC(C(=O)OC)C(C)C)nc21 (stereo not drawn)	19.4	3.68*	3.1	0.655	0.364	/
CCOC(=O)C(C)Oc1cccc2c(=O)n(CC(=O)NCc3ccc4c(c3)OCO4)ccc12 (stereo not drawn)	34.0	1.15	86.9*	1.01	1.9	-0.774
CN(C)c1ncnc2c1ncn2C1OC(CO)C(O)C1O (stereo not drawn)	/	/	/	/	/	0.788
O=C(CCS(=O)(=O)c1cccc2nsnc12)NCc1ccccc1	13.3	0.515	/	0.499	0.0324	-8.19*
O=C(Nc1ccccc1)c1ccc(NCc2cccnc2)c(S(=O)(=O)N2CCOCC2)c1	4.4	-0.12	11.5	-1.28	-1.09	-7.95*
Cc1ccc(-n2c(SCc3ccc(C#N)cc3)nnc2-c2ccccn2)cc1	4.7	-4*	3.8	-0.211	-0.962	-7.73*
COc1cccc2cc3c(=O)n(-c4ccccc4)nc-3oc12	-5.7	-0.344	-0.4	-0.0963	-0.17	-0.951
COc1cc(OC)cc(-c2cc3nc4c(c(N5CCN(c6cnccn6)CC5)n3n2)CCCC4)c1	-5.9	-3.35*	-5.6	-0.304	2.45	/
CC(C)(C)c1cc(C(=O)N2CCc3ccccc32)ccn1	15.2	1.79	17.8	-1.12	0.0706	0.758
CC(C)Cn1c(CN(C)Cc2ccccc2)nc2c1c(=O)n(C)c(=O)n2C	9.5	-0.847	4.5	-1.02	1.19	-1.94
O=C(OCc1cc(=O)n2c(n1)sc1ccccc12)c1ccc2c(=O)n3c(nc2c1)CCC3	9.7	4.22*	1.1	0.0524	0.699	-0.419
O=C(NC1(C(F)(F)F)NC(=O)N(c2ccc(F)c(Cl)c2)C1=O)c1ccncc1 (stereo not drawn)	/	/	/	/	/	-3*
COCc1[nH]nc2c1C(c1ccc(OC)cc1)C(C#N)=C(N)O2 (stereo not drawn)	/	/	/	0.137	-0.467	-0.87
O=C(Nc1ccc(O)cc1)c1ccc(C(=O)c2ccccc2)o1	13.3	-3.19*	15.0	-0.242	1.78	0.135
N#CC1=C(N)C(C#N)(C#N)[C@H](c2ccoc2)[C@H]2CN(Cc3ccccc3)CC=C12	16.2	1.07	13.4	-0.281	25.6*	-0.395
CCn1c(COc2ccccc2C)nnc1SCC(=O)O	14.6	-0.18	2.7	0.161	-0.191	-0.506
Clc1ccc(C2=Nn3c(nnc3-c3n[nH]c4c3CCC4)SC2)cc1	38.4	-1.06	91.9*	0.174	0.476	-0.146
Cc1ccc2nc(N3CCN(Cc4ccc(F)cc4)C3=O)c(C)cc2c1	17.0	-0.275	1.8	-1.02	-0.599	2.24*
CCC(NC(=O)Nc1cc(OC)c(OC)c(OC)c1)(C(F)(F)F)C(F)(F)F	/	-0.264	/	2.41*	0.0157	-0.962
CCC(=O)c1cc2c(cc1NC(=O)C(C)C)OCCO2	7.6	1.45	-0.6	0.472	-0.362	-1.48
COCCCNC(=O)c1cc(OC)c(OC)c(OC)c1	10.6	-0.166	2.8	0.36	0.325	-0.884
Cc1ccc(-c2nn(-c3ccccc3)cc2C(=O)N2CCOCC2)cc1	3.6	-4.04*	6.9	/	/	0.578
Clc1ccc(NC2(c3nnnn3C3CCCCC3)CCCCC2)cc1	/	/	/	/	/	-0.278
N#CC1=C(N)C(C#N)(C#N)C(c2cccnc2)C2CN(C(=O)OCc3ccccc3)CC=C12 (stereo not drawn)	/	/	/	/	/	3.92*
CCSC1=C(C#N)C(c2ccc(C)s2)CC(=O)N1 (stereo not drawn)	14.7	-0.0739	-0.3	0.0147	-0.759	-0.248
COCCOC(=O)C1=C(C)NC2=C(C(=O)CC(C)(C)C2)C1c1ccc(N(C)C)cc1 (stereo not drawn)	14.0	-5.82*	-7.5	-0.58	-0.0343	0.971
COc1ccc(CC(=O)NC(=S)Nc2ccc(S(=O)(=O)NC(C)(C)C)cc2)cc1	/	/	/	/	/	0.355
